In series [1] the target is T1, Steryl-sulfatase (Homo sapiens, UniProt P08842).
T1 sequence (P08842 whole entry): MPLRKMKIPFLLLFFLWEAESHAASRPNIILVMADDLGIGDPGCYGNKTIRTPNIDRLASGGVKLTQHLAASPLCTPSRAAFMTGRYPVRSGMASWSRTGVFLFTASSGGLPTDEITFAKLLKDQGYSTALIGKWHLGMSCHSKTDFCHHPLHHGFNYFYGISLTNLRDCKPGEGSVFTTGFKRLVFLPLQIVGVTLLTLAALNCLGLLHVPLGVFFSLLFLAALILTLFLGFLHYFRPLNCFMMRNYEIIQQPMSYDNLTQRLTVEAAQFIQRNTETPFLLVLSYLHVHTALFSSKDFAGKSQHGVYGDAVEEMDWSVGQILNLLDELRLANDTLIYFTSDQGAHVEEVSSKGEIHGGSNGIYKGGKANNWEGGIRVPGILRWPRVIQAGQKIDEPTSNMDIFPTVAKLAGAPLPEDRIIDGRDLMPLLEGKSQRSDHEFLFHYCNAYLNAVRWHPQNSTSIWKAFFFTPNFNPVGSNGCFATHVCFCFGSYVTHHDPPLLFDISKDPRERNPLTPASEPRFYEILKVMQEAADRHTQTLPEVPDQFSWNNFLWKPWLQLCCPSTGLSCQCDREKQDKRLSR
Briefly: (§1) Inhibition of human steroid sulfatase using 4-methylumbelliferyl sulfate substrate after 10 mins by fluorescence assay. In short, it runs like this:
(§2)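 Inhibitor is added in DMSO/Tris (1:1) and the reaction is started with enzyme. 4-MUS is 200 µM final. 4-Methylumbelliferone fluorescence (ex 360/em 460 nm) is followed for 10 min at 25 °C. Triplicates; percent activity is taken versus an inhibitor-free control and IC50 derived.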

In series [2] the target is T2, Steryl-sulfatase (Homo sapiens) (UniProt P08842).
T2 sequence (whole entry): T1 sequence (P08842 whole entry)
Briefly: Reversible inhibition of human steroid sulfatase using 4-methylumbelliferyl sulfate substrate assessed as enzyme activity recovery at 1 uM after 60 mins by fluorescence assay. Also on record: scale not given: the % may be the effect or the level left. The procedure, abridged: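 Aliquots are assayed with 4 mM 4-MUS at 0 and 60 min. The rest is dialysed against 0.1 M Tris-HCl pH 7.0, 0.1% Triton X-100, with activity measured at 540, 1020 and 1500 min. Triplicates, with an inhibitor-free control.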

Series [3] addresses T2, Steryl-sulfatase (Homo sapiens). Briefly: Ratio of Kinact to Ki for human steroid sulfatase after 5 mins by Kitz-Wilson plot analysis.
Series [4] deals with T1, Steryl-sulfatase. Briefly: Time-dependent inhibition of human steroid sulfatase using 4-methylumbelliferyl sulfate substrate by Kitz-Wilson plot analysis.
Series [5] deals with T1, Steryl-sulfatase. In words: Inhibition of human purified steroid sulfatase. In short, it runs like this:
as §2

Series [6] deals with T1, Steryl-sulfatase. Briefly: (§3) Inhibition of human steroid sulfatase using 4-methylumbelliferyl sulfate substrate after 5 mins by Kitz-Wilson plot analysis.
Series [7] deals with T2, Steryl-sulfatase (Homo sapiens). Described as §3.
The target is the same in series [8]. Described as §1. In short, it runs like this:
as §2

Series [9] shares this target. In words: Inhibition of human steroid sulfatase using 4-methylumbelliferyl sulfate as substrate at 10 uM by fluorescence assay.
For series [10] the target is unchanged. Briefly: Inhibition of human steroid sulfatase using 4-methylumbelliferyl sulfate substrate at 50 uM by fluorescence assay.
Series [11] shares this target. Briefly: Reversible inhibition of human steroid sulfatase using 4-methylumbelliferyl sulfate as substrate at 50 uM after 10 mins by fluorescence assay.
The target of series [12] is T1, Steryl-sulfatase. Briefly: Inhibition of human steroid sulfatase using 4-methylumbelliferyl sulfate substrate over 50 mins by Kitz-Wilson plot analysis.
For series [13], the target named is T2, Steryl-sulfatase (Homo sapiens). Briefly: Inhibition of human steroid sulfatase using 4-methylumbelliferyl sulfate substrate at 1 uM after 60 mins by fluorescence assay.
Series [14] in a line: Aqueous solubility of the compound. The format is physicochemical. To be noted: buffer.
Series [15] concerns the target T1, Steryl-sulfatase. In words: Non-Competitive inhibition of human steroid sulfatase using 4-methylumbelliferyl sulfate substrate by Lineweaver-Burk plot analysis.
Series [16] concerns the target T1, Steryl-sulfatase. Briefly: Mixed type inhibition of human steroid sulfatase using 4-methylumbelliferyl sulfate substrate by Lineweaver-Burk plot analysis.
For series [17], the target named is T2, Steryl-sulfatase (Homo sapiens). Briefly: Inhibition of human steroid sulfatase using 4-methylumbelliferyl sulfate substrate at 10 uM after 60 mins by fluorescence assay.

The source made the active and inactive calls. No cut-off for these calls is given here. Some results are limits rather than exact numbers.

What is called IC50 is the concentration needed to halve the response being measured. In the case of `C[C@]12CC[C@@H]3c4ccc(O)c([N+](=O)[O-])c4CC[C@H]3[C@@H]1CC[C@@H]2O`, at Steryl-sulfatase [1], the IC50 is 2.8 µM.

The compound `C[C@]12CC[C@@H]3c4ccc(O)c(C(=O)O)c4CC[C@H]3[C@@H]1CCC2=O` gave an IC50 at Steryl-sulfatase [1] of 215 µM.

With `C[C@]12CC[C@@H]3c4ccc(O)c(C=O)c4CC[C@H]3[C@@H]1CCC2=O`, the Activity in series [2] was determined as 2%. Besides, the Ratio in [3] came out at 1 ×10⁵ /M/min. In addition, the Ki at Steryl-sulfatase [4], at Steryl-sulfatase [5] and on Steryl-sulfatase [6] was 1.5 µM in each case. In addition, the Kinact in [7] stood at 0.13 min⁻¹.

Broadly, the inhibition is the drop in the measured response relative to a control, in per cent. For the compound `C[C@]12CC[C@@H]3c4cc(C=O)c(O)cc4CC[C@H]3[C@@H]1CCC2=O`, the inhibition entry in series [8] is “inactive”. The “Inhibition activity (active/inactive)” value in series [9] was “inactive”.

On Steryl-sulfatase [1], `C[C@]12CC[C@@H]3c4cc(Br)c(O)c(C=O)c4CC[C@H]3[C@@H]1CCC2=O` registered an IC50 of 145 µM. Moreover, in series [8], the inhibition entry was “inactive”. For the same compound, in series [9], the “Inhibition activity (active/inactive)” value is “inactive”.

`C[C@]12CC[C@@H]3c4ccc(O)cc4CC[C@H]3[C@@H]1CC[C@@]2(O)Cc1ccccc1` showed a Ki on Steryl-sulfatase [1] of 0.25 µM.

Turning to `C[C@]12CC[C@@H]3c4ccc(O)c(F)c4CC[C@H]3[C@@H]1CCC2=O`, half-maximal inhibition against Steryl-sulfatase [1] (IC50) was put at 3.3 µM.

`C[C@]12CC[C@@H]3c4ccc(O)c(Br)c4CC[C@H]3[C@@H]1CCC2=O` yielded an IC50 on Steryl-sulfatase [1] of 4.8 µM.

Compound `C[C@]12CC[C@@H]3c4ccc(O)c(N)c4CC[C@H]3[C@@H]1CC[C@@H]2O` registered an inhibition in series [10] of 43%.

In the case of `C=Cc1c(O)ccc2c1CC[C@@H]1[C@@H]2CC[C@]2(C)C(=O)CC[C@@H]12`, the inhibition in [10] is 45%.

Compound `C[C@]12CC[C@@H]3c4ccc(O)c(CO)c4CC[C@H]3[C@@H]1CCC2=O` gave an inhibition in [10] of 46%.

On to `C[C@]12CC[C@@H]3c4cc([N+](=O)[O-])c(O)c(C=O)c4CC[C@H]3[C@@H]1CCC2=O`, for which the inhibition entry in series [8] is “inactive”. Besides, the “Inhibition activity (active/inactive)” value in series [9] was “inactive”. The compound further came in with an inhibition in series [11] below 50%.

On to `C[C@]12CC[C@@H]3c4cc([N+](=O)[O-])c(O)cc4CC[C@H]3[C@@H]1CCC2=O`, for which, on Steryl-sulfatase [1], the half-inhibitory concentration (IC50) is 17 µM.

Consider `C[C@]12CC[C@@H]3c4ccc(O)c(C#N)c4CC[C@H]3[C@@H]1CCC2=O`, for which the IC50 on Steryl-sulfatase [1] came to 6.7 µM.

Take `C[C@]12CC[C@@H]3c4ccc(O)c(C=O)c4CC[C@H]3[C@@H]1CC[C@@]2(O)Cc1ccccc1`: the results for the inhibition entry in [8] and in [13] were “Dose-dependent effect” and 95%, respectively. For the same compound, in [2], the Activity stood at 14%. In series [3], the Ratio worked out at 2.3 ×10⁵ /M/min. Moreover, the Ki at Steryl-sulfatase [4] and at Steryl-sulfatase [12] was 0.085 µM throughout. The “Inhibition activity (active/inactive)” value in series [9] was “Active”. The compound further returned a Kinact in series [7] of 0.021 min⁻¹.

`C[C@]12CC[C@@H]3c4cc(C=O)c(O)c(C=O)c4CC[C@H]3[C@@H]1CCC2=O` displayed an IC50 against Steryl-sulfatase [1] of 224 µM. In addition, in series [14], the solubility result was “soluble”. In [9], the “Inhibition activity (active/inactive)” value was “inactive”.

Take `C[C@]12CC[C@@H]3c4ccc(O)c([N+](=O)[O-])c4CC[C@H]3[C@@H]1CCC2=O`: on Steryl-sulfatase [1], the IC50 was 2.4 µM. This compound also showed a Ki on Steryl-sulfatase [15] of 1.4 µM.

Turning to `C[C@]12CC[C@@H]3c4cc([N+](=O)[O-])c(O)c([N+](=O)[O-])c4CC[C@H]3[C@@H]1CCC2=O`, on Steryl-sulfatase [1], the IC50 is 26 µM.

With `C[C@]12CC[C@@H]3c4ccc(O)c(CN)c4CC[C@H]3[C@@H]1CC[C@@H]2O`, the inhibition in [10] worked out at 4%.

For the compound `C[C@]12CC[C@@H]3c4ccc(O)c(F)c4CC[C@H]3[C@@H]1CC[C@@]2(O)Cc1ccccc1`, the Ki on Steryl-sulfatase [1] came out at 0.03 µM; on Steryl-sulfatase [16], 0.09 µM.

Take `C[C@]12CC[C@@H]3c4cc(Br)c(O)cc4CC[C@H]3[C@@H]1CCC2=O`: the IC50 at Steryl-sulfatase [1] came to 40 µM.

As for `C[C@]12CC[C@@H]3c4cc(C=O)c(O)cc4CC[C@H]3[C@@H]1CC[C@@]2(O)Cc1ccccc1`, the inhibition in [17] worked out at 15%.

For `C[C@]12CC[C@@H]3c4ccc(C=O)cc4CC[C@H]3[C@@H]1CCC2=O`, in [8], the inhibition result was “inactive”. Besides, in [9], the “Inhibition activity (active/inactive)” value was “inactive”.
